Measured values reported in ChEMBL document CHEMBL4609998 (Bioorg Med Chem, 2020).
Active and inactive are the calls of the source. No cut-off for these calls is given here.

Experiments:
U-87 MG [1] = test: Antiproliferative activity against human U87 cells assessed as reduction in cell viability incubated for 5 days by Prestoblue reagent based assay; assay type: functional, U-87MG ATCC; conditions: 120 h
Method in brief: (§1)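 Glioma lines in DMEM/10% FBS/2 mM glutamine: U87 at 1 × 10^3 and T98 at 5 × 10^2 cells/well, incubated 48 h, then treated over 1–30,000 nM for 5 d. PrestoBlue viability; EC50 calculated from dose-response curves. Mean ± SEM, 3 independent experiments in triplicate.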

T98 [2] = test: Antiproliferative activity against human T98 cells assessed as reduction in cell viability at 3 to 300 uM incubated for 5 days by Prestoblue reagent based assay; assay type: functional
Method in brief: (§2)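 Library screen: U87 (1 × 10^3/well) and T98 (5 × 10^2/well) cells seeded 48 h ahead, then exposed for 5 d to three concentrations (3, 30 and 300 μM). Viability by PrestoBlue; EC50 derived from the resulting dose-response curves. Means of three independent experiments in triplicate.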

U-87 MG [3] = test: Antiproliferative activity against human U87 cells assessed as reduction in cell viability at 3 to 300 uM incubated for 5 days by Prestoblue reagent based assay; assay type: functional; conditions: U-87MG ATCC; method in brief: as §2
T98 [4] = test: Antiproliferative activity against human T98 cells assessed as reduction in cell viability incubated for 5 days by Prestoblue reagent based assay; assay type: functional; conditions: T98, 120 h; method in brief: as §1
Homo sapiens = species: Homo sapiens; test: Antiproliferative activity against human G317 cell spheroid assessed as reduction in cell viability incubated for 8 days; assay type: functional
Method in brief: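 G317 patient-derived glioma cells (4 × 10^3) spun into ultra-low attachment round-bottom wells (1000g, 4 °C, 10 min), left 2 days to form spheroids, then exposed to inhibitors at 4 concentrations from 10 nM to 10 μM for 8 days. Imaged on day 10; spheroid area quantified by image analysis. Mean ± SEM of 6 spheroids from two cultures.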

T98 [5] = test: Synergistic antiproliferative activity against human T98 cells assessed as reduction in cell viability at 10 to 1000 nM in presence of GDC0941 incubated for 5 days by Prestoblue reagent based assay; assay type: functional
T98 [6] = test: Antiproliferative activity against human T98 cells assessed as reduction in cell viability at 1 to 1000 nM incubated for 5 days by Prestoblue reagent based assay; assay type: functional
Method in brief: (§3)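 U87 (1 × 10^3/well) or T98 (5 × 10^2/well) cells, grown in DMEM with 10% FBS and 2 mM glutamine, plated 48 h before dosing at 1–1,000 nM. Viability read with PrestoBlue at day 5; EC50 values taken from dose-response curves. Mean ± SEM, three independent experiments in triplicate.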

U-87 MG [7] = test: Antiproliferative activity against human U87 cells assessed as reduction in cell viability at 1 to 1000 nM incubated for 5 days by Prestoblue reagent based assay; assay type: functional; conditions: U-87MG ATCC; method in brief: as §3
U-87 MG [8] = test: Synergistic antiproliferative activity against human U87 cells assessed as reduction in cell viability at 10 to 1000 nM in presence of GDC0941 incubated for 5 days by Prestoblue reagent based assay; assay type: functional; conditions: U-87MG ATCC
T98 [9] = test: Antiproliferative activity against human T98 cells assessed as reduction in cell viability at 1 to 30000 nM incubated for 5 days by Prestoblue reagent based assay; assay type: functional; method in brief: as §1
U-87 MG [10] = test: Antiproliferative activity against human U87 cells assessed as reduction in cell viability at 1 to 30000 nM incubated for 5 days by Prestoblue reagent based assay; assay type: functional; conditions: U-87MG ATCC; method in brief: as §1
T98 [11] = test: Synergistic antiproliferative activity against human T98 cells assessed as reduction in cell viability at 100 nM in presence of GDC0941 incubated for 5 days by Prestoblue reagent based assay; assay type: functional

Row | EC50 (U-87 MG [1]) [µM] | SMILES | inhibition (T98 [2]) | inhibition (U-87 MG [3]) | EC50 (T98 [4]) [µM] | inhibition (Homo sapiens) | other results
1 | 0.1 to 0.15 | Nc1nc2cc(-c3nn(C[C@H]4CCCO4)c4ncnc(N)c34)ccc2o1 | Active | Active | 0.1 to 0.15 | – | –
2 | – | CC(C)n1nc(-c2ccc3oc(N)nc3c2)c2c(N)ncnc21 | – | – | – | Dose-dependent effect | –
3 | – | Nc1nc2cc(-c3nn(CC4CCCC4)c4ncnc(N)c34)ccc2o1 | Active | Active | – | Dose-dependent effect | Activity (T98 [5]): Active; inhibition (T98 [6]): Active; inhibition (U-87 MG [7]): Active; Activity (U-87 MG [8]): Active
4 | 0.1 to 0.15 | Nc1nc2cc(-c3nn(CC4OCCO4)c4ncnc(N)c34)ccc2o1 | Active | Active | 0.1 to 0.15 | – | –
5 | 0.1 to 0.15 | Nc1nc2cc(-c3nn(CC4CCCO4)c4ncnc(N)c34)ccc2o1 (stereo unspecified) | Active | Active | 0.1 to 0.15 | – | –
6 | – | Nc1ncnc2c1c(-c1cnc3[nH]ccc3c1)nn2CC1CCCC1 | – | – | – | – | inhibition (T98 [9]): Active; inhibition (U-87 MG [10]): Active
7 | – | CCc1c2c(nc3ccc(O)cc13)-c1cc3c(c(=O)n1C2)COC(=O)[C@]3(O)CC | – | – | – | Dose-dependent effect | –
8 | 0.1 to 0.15 | Nc1nc2cc(-c3nn(C[C@@H]4CCCO4)c4ncnc(N)c34)ccc2o1 | Active | Active | 0.1 to 0.15 | – | –
9 | – | CNc1ncc2c(-c3ccc4oc(N)nc4c3)nn(CC3CCCC3)c2n1 | – | – | – | – | inhibition (T98 [9]): Active; inhibition (U-87 MG [10]): Active
10 | 0.1 to 0.15 | COC(Cn1nc(-c2ccc3oc(N)nc3c2)c2c(N)ncnc21)OC | Active | Active | 0.1 to 0.15 | – | –
11 | 0.1 to 0.15 | CCOC(Cn1nc(-c2ccc3oc(N)nc3c2)c2c(N)ncnc21)OCC | Active | Active | 0.1 to 0.15 | Dose-dependent effect | Activity (T98 [11]): Active; inhibition (T98 [6]): Active; inhibition (U-87 MG [7]): Active
